Reference: publication PMC3428514 (Molecular cell, 2012)
pIC50: −log10 of the molar value. Peptide text beside a SMILES is read from it.

Legend:
[1] = target: caspase-8 (Homo sapiens, UniProt Q14790); experiment: caspase-8 dimerization by Superdex 200 gel filtration; format: biochemical; details: 10 μM, 15 minutes at 30°C
Outline: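 Recombinant caspase-8 (100 nM) incubated 15 min at 30°C with test compound at 10 μM, DMSO, or 10 μM Ac-VAD-CHO, then run on Superdex 200 gel filtration. Collected fractions analysed by SDS-PAGE with Coomassie Blue staining, and caspase activity measured in each fraction.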

[2] = test system: X-IAP; details: read-out: IC50, X-IAP; ref Glover et al., 2003; cited from earlier work
[3] = test system: Cdc25B; details: read-out: IC50, Cdc25B; ref Vogt et al., 2003; cited from earlier work

Chain of caspase-8 (Q14790 217-479, species assumed): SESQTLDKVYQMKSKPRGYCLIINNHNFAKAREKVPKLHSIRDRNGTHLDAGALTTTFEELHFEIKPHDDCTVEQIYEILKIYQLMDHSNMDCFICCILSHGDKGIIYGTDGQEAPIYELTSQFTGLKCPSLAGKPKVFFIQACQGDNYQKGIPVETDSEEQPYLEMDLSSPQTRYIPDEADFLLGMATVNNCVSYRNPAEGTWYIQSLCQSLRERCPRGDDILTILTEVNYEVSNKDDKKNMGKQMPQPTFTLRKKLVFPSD

effect on caspase-8 dimerization [1] | Structure (SMILES) | pIC50 [2] | pIC50 [3]
shift to the dimeric species | CC(=O)N[C@H](C(=O)N[C@@H](C)C(=O)N[C@H](C=O)CC(=O)O)C(C)C [Ac-VAD-CHO] (Ac-Val-Ala-Asp-aldehyde) | – | –
– | CSC(=S)NN=C(c1ccccn1)c1ccccn1.[Cu][Br] [Comp-C] | < 5.00 | < 5.00
